Assay outcomes from PubChem.
PfM18AAP inh – PfM18AAP enzyme inhibition; recombinant PfM18AAP, H-Glu-NHMec fluorogenic cleavage; inhibition, % at 7.35 µM; 1.2% of 290,000 active; AID 1822;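 active = inhibition above the campaign mean inhibition over all tested compounds plus 3 SD, cut at about 28% in these data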;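 also: 0% = plate median of test compound wells and 100% = 2 mM ZnCl2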
FAS-TE inh – inhibitors of human fatty acid synthase thioesterase domain; recombinant FAS-TE, OMFH fluorogenic substrate, fluorescence endpoint; inhibition, % at 15 µM; 0.67% of 360,000 active;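 active = compounds whose normalised, plate-corrected inhibition of enzyme fluorescence in the single-dose primary screen is 50% or more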;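 also: 0% = DMSO with enzyme and 100% = substrate without enzyme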
Rtt109 Vps75 – C. albicans Rtt109 histone acetyltransferase inhibition | purified Rtt109/Vps75, ThioGlo CoA-SH fluorescence, 4 h | AID 540336 | inhibition, % at 34.9 µM | 0.16% of 330,000 active;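 active = inhibition of at least 50% in every replicate; inconclusive = best replicate reaches 50% inhibition but some replicates fall short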
UCH37 inh – blocks the human deubiquitinase UCH37 | purified proteasome/UCH37, Ub-AMC cleavage fluorescence | 0.33% of 330,000 active | inhibition, % (concentration not given with the values) | Q9Y5K5 | AID 588478;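 active = mean inhibition over replicate wells above about 20%, limit read from the data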;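 also: 0% = compound-free wells with enzyme and 100% = wells lacking proteasome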
Target sequence (Q9Y5K5 whole entry, looked up): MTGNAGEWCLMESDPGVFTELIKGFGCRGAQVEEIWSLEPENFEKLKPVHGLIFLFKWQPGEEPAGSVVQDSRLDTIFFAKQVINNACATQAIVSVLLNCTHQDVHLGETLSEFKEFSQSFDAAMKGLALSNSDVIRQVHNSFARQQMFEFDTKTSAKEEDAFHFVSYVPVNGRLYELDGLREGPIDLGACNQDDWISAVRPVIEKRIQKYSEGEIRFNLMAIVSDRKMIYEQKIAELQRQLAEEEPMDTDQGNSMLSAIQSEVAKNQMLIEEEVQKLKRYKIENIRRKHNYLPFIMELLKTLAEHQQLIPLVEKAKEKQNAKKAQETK
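Test system – human UCH37 enzyme supplied as purified proteasome complex · Incubation – 30 min preincubation with enzyme, 25 min cleavage at room temperature · Detection – AMC fluorescence from Ub-AMC cleavage, excitation 355 nm, emission 460 nm · Benchmarks – no-proteasome wells (full inhibition) and compound-free wells (no inhibition)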
ALR H2O2 inh – inhibitors of human sulfhydryl oxidase ALR. purified ALR, DTT oxidation, H2O2 HRP-luminol luminescence. inhibition, % (test concentration not listed). 3.8% of 290,000 active. AID 485317;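 active = mean replicate inhibition above about 79%, with every replicate also reaching it, limit read from the data; inconclusive = only one of the two criteria met; inactive = mean below limit and not every replicate reaching it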
Target sequence (P55789 whole entry, looked up): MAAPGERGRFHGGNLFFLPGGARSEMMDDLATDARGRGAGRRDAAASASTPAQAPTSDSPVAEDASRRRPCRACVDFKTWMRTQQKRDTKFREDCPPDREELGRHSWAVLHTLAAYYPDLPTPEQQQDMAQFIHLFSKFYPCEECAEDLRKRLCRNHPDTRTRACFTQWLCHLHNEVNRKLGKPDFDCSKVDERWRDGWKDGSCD
HDAC3 inh – human HDAC3 inhibition; O15379; recombinant HDAC3, fluorogenic peptide/trypsin coupled, fluorescence; inhibition, % at 8.3 µM; 0.15% of 320,000 active; in the data active = inhibition above about 26%, passing the limit was not always enough; inconclusive = no clear call, values can overlap the other calls
An asterisk follows results filed as active; i = inactive; u = inconclusive; x = no result shown; + = active, no number. This is a sample that favours compounds with a hit; in the whole collection about 4.6% have one here.

SMILES	PfM18AAP inh	FAS-TE inh	Rtt109 Vps75	UCH37 inh	ALR H2O2 inh	HDAC3 inh
Cc1cccc(C)c1NC(=O)CSc1nnc(-c2ccco2)c(-c2ccco2)n1	17	-5	0	x	99*	4
CC1=C(C(=O)Nc2cc(-c3cccc(F)c3)[nH]n2)C2(CCCCC2)OC1=O	5	10	-10	5	86*	8
O=C(O)CCc1ccc(-c2ccccc2)o1	-57	-4	78*	3	9	2
C=CCc1ccccc1OCC(=O)NN=Cc1ccc(OC(C)=O)cc1OC(C)=O	x	x	x	-23	x	x
CC(=O)Nc1ccc(C(=O)NN=Cc2ccccc2OCc2ccccc2)cc1	x	x	x	2	x	x
Cc1cc(C(=O)NN=Cc2cc(C(C)(C)C)c(O)c(C(C)(C)C)c2)n[nH]1	x	x	x	2	x	x
CC(c1ccc(F)cc1)n1c(-c2ccc3ccccc3n2)n[nH]c1=S (stereo unspecified)	-5	6	5	-1	89*	10
O=C(NNc1nc2c(F)cccc2s1)c1ccc(F)cc1	30*	-13	9	-2	-8	7
Cc1cc(C)n2cc(CSc3nc4ccccc4[nH]3)nc2n1	-6	-7	5	-3	99*	0
Cn1c(/C(C#N)=C/c2ccncc2)nc2ccccc21	-2	5	x	0	3	-10
CCN(CC)S(=O)(=O)c1ccc(C(=O)NCC(=O)NN=Cc2ccccc2OC)cc1	x	x	x	1	x	x
Cc1c(C(=O)Nc2ccc(F)cc2)oc2ccc(S(=O)(=O)N3CCC4(CC3)OCCO4)cc12	-2	36	0	3	-5	11
Cc1ccc(S(=O)(=O)NN=Cc2c(F)cccc2Cl)cc1	x	x	x	2	x	x
CCOc1cc(C=NNC(=O)c2ccccc2OCc2ccc(F)cc2)ccc1O	x	x	x	-5	x	x
CN(N=Cc1cccnc1)c1cnn(-c2ccc(F)c(Cl)c2)c(=O)c1Cl	x	x	x	-18	x	x
CCOc1ccc2c(c1)C(C)=CC(C)(C)N2C(=O)Nc1ccccc1F	10	-8	-2	-112	-86	6
CCOC(=O)/C(C#N)=C\N(C)C	0	-13	u	0	2	0
CC(=O)c1ccc(N2CCN(c3ccccc3O)CC2)c([N+](=O)[O-])c1	23	4	20	5	99*	-1
Cc1cccc(-n2c(C)cc(/C=N/NC(=O)c3ccc(CN4CCOCC4)cc3)c2C)c1	16	-8	18	x	99*	-2
N#Cc1c(C(F)(F)F)cc(-c2ccco2)nc1SCc1ccccn1	-2	40	0	-36	-5	3
c1ccc2c(CCNc3ncnc4nc[nH]c34)c[nH]c2c1	-2	-13	1	3	98*	-6
O=[N+]([O-])c1ccc(Sc2cccc[n+]2[O-])c2nonc12	13	-49	123*	15	x	x
Cc1ccc(NC2CCCN(C(=O)c3ccc(-n4ccnc4)cc3)C2)cc1C (stereo unspecified)	10	-2	0	5	62	3
COc1ccccc1CNC(=O)CC(C)=NNC(=O)COc1ccc(C)cc1Br	x	x	x	5	x	x
Nc1cccc(-c2cnc3ccccc3n2)c1	-5	-2	8	6	99*	3
SMILES	PfM18AAP inh	FAS-TE inh	Rtt109 Vps75	UCH37 inh	ALR H2O2 inh	HDAC3 inh
CCOc1cc(C(=O)NC(=S)Nc2nc(C)cc(C)n2)cc(OCC)c1OCC	3	-1	2	0	0	8
CNc1nnc(-c2ccc(N(C)C)cc2)s1	7	-5	-25	i	100*	-237
Cc1ccc([N+](=O)[O-])cc1NC(=O)c1ccc(CSc2ccccc2)cc1	-5	23	8	2	-2	-7
S=c1nc(-c2ccccc2)c(-c2ccccc2)n[nH]1	-1	-6	2	x	86*	3
COc1cccc(-c2nc(CS(=O)(=O)CC(=O)N3CCN(C4CCCCC4)CC3)c(C)o2)c1	-2	-6	3	1	99*	0
CSc1nc2ccc(Nc3nc(N4CCOCC4)nc(N4CCOCC4)n3)cc2s1	-7	50	12	2	98*	1
C=CCn1c(SCC(N)=O)nnc1-c1cc(Br)ccc1O	-3	-5	3	1	97*	-6
CC(=NNC(=O)c1cc(Br)ccc1O)C(=NO)C(=O)Nc1ccccc1	x	x	x	6	x	x
Cc1cccc(N2CCN(C(=O)NC3CCCCC3)CC2C)c1 (stereo unspecified)	0	-4	-2	5	88*	13
CN(C)S(=O)(=O)n1cc(/C=C(\NC(=O)c2ccccc2)C(=O)N2CCCC2)c2ccccc21	3	37	74*	4	x	2
COc1ccc(Br)c(C=NNC(=O)COc2ccc(-c3ccccc3)cc2)c1	x	x	x	2	x	x
Cc1occc1C(=O)Nc1sc2c(c1C(N)=O)CCCCC2	29*	-12	x	-7	1	-6
COc1cccc(/C=N/NC(=S)Nc2cccc(C(=O)O)c2)c1O	38*	-4	14	x	69	5
COc1cccc(CNC(=O)CSCC(=O)Nc2ccc(C)cc2)c1	x	-5	4	5	99*	4
C/C(=N/NC(=O)CSc1nc2ccccc2n1C)c1ccc(O)cc1	9	5	3	x	99*	0
COC(=O)c1cc2c(ccn2-c2ccc(F)cc2)n1CC(=O)C(C)(C)C	1	16	54*	3	x	5
O=C(Nc1ccc(Nc2ccccc2)cc1)c1ccccc1F	-12	21	1	4	99*	1
CCC(C)NC(=O)c1ccc2c(SCC(=O)O)c3c(nc2c1)CCCC3 (stereo unspecified)	2	-9	-7	3	97*	5
CCn1c(C)cc(/C=C2/SC(=S)N(CC(=O)O)C2=O)c1C	14	-5	6	21*	99*	11
Cc1ccc2sc(NNC(=O)c3cc(=O)c4ccccc4o3)nc2c1C	30*	11	-3	x	99*	0
CC1(C)Cc2ccccc2C(Nn2cnnc2)=N1	6	-5	-4	1	-4	-4
CC(=NNC(=O)c1ccccc1C)c1cccnc1	x	x	x	5	x	x
O=C(C(=O)N1CCN(c2ccccc2)CC1)c1c[nH]c2ccccc12	11	-4	-8	3	51	7
COc1ccccc1CNc1ccc(N2CCCCC2)cc1	8	1	6	-1	98*	1
C[C@H](CO)N1C[C@H](C)[C@@H](CN(C)C(=O)Nc2ccc(C(F)(F)F)cc2)Oc2ccc(NC(=O)Nc3ccc(C(F)(F)F)cc3)cc2C1=O	x	21	0	2	-1	35*
COc1ccccc1NC(=S)N(CCCN(C)C)Cc1cc2cc3c(cc2[nH]c1=O)OCO3	11	-2	5	-90	-22	-3
